Results on 18 compounds are retold here after PubChem BioAssay.

Unmarked numbers belong to inactive results. Inconclusive results are not listed. Calls of active or inactive are those of the source.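 How the source made its calls, unless noted: active means RAM network inhibition above 8.4% in each of two replicates, 3 SD over the compound average; inconclusive means above 8.4% inhibition in only one replicate; inactive means 8.4% inhibition or less in each replicate.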

A word on the viability: it is a read-out of living cells in per cent, often relative to untreated cells. One may read the inhibition as the change of the read-out against control, counted positive when it falls.

Experiment [1] in a line: S. cerevisiae growth inhibition in permissive medium (OD615), pilot counter-assay for S. cerevisiae lifespan shortening project, permissive growth control (AID 705;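 active means growth inhibition above 25% in both replicates, a cutoff set 3 SD above the mean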). Particulars: OD615, 24 h, at 10 µM, stronger effect = higher value. In a few lines:
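System: engineered DeaD yeast; Medium: permissive raffinose/galactose medium; Compound dosing: 10 µM single dose, 0.25% DMSO; Incubation: 4 h cell pre-growth, 24 h exposure at 30 °C; Technique: OD at 615 nm; Evaluation: growth inhibition from lowered OD615 after 24 h.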

Experiment [2] can be described thus: S. cerevisiae growth inhibition in restrictive medium, OD615, pilot screen, restrictive growth control, yeast lifespan reduction project (AID 706;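 active means growth inhibition above a set limit, 3 SD over mean compound inhibition, in both replicates, cut at about 43% in these data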;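 further: modified DeaD lifespan yeast strain shifted to restrictive glucose medium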). Particulars: OD615, 48 h, at 10 µM, stronger effect = higher value. In a few lines:
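Material: modified S. cerevisiae; buffer or medium: CSMM-D glucose medium; doses: one concentration, 10 µM final, 0.25% DMSO; incubation: 48 h compound exposure at 30 °C; detection: optical density at 615 nm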

A short description of experiment [3]: doxorubicin toxicity protection in MRP-1 cells – H69AR cells, CellTiter-Glo, duplicate, MRP-1 activator project, pilot screen (AID 807;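 active means viability increase at or above a cutoff of the median across tested compounds plus 3 SD, cut at about 8.5% in these data, passing the limit was not always enough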;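 further: compound pretreatment 18-22 h then 72 h combined with doxorubicin; 0% = doxorubicin alone and 100% = vehicle without doxorubicin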). To be noted: H69AR viability with doxorubicin, CellTiter-Glo luminescence; at 10 µM; stronger effect = higher value. For orientation: ATP-based viability assays read luminescence as a measure of living cells.
Experiment [4] in a line: viability of HCT116 without oncogenic beta-catenin – human colon tumor cells, pilot screen (AID 823;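 active means cell viability at or below a set limit in both duplicate runs, the limit being the all-compound median minus 4 SD, cut at about 23% in these data, passing the limit was not always enough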;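 further: 0% = wells killed by 20 µM Hyamine and 100% = untreated DMSO cell wells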). To be noted: HCT116 beta-catenin knockout viability, CellTiter-Glo, 60 h; at 10 µM; stronger effect = lower value.
Experiment [5] is described as follows: viability of PTEN-null HCT116 cells – cell-based, HCT116 clonal line, CellTiter-Glo, pilot screen (AID 824;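 active means viability at or below 27.92% in each of two runs, the all-compound median minus 4 SD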;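 further: 0% = 20 µM Hyamine control and 100% = vehicle cell control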). To be noted: HCT116 PTEN-deleted viability, 60 h, at 10 µM, stronger effect = lower value.
Experiment [6] in a line: RAM pathway blockade in budding yeast – dse1pr::URA3 reporter, 5-FOA selection, pilot screen (AID 869;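 active means inhibition over a set limit, the all-compound mean plus 3 SD, in both replicate runs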;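 further: 0% = DMSO wells with no growth and 100% = 10 µM 1-NA-PP1 with full growth; RAM network block rescues cells from 5-FOA so hits raise OD615 growth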). Particulars: S. cerevisiae dse1pr::URA3 5-FOA growth, OD615, 2 d; at 10 µM; stronger effect = higher value; strain carries analog-sensitive mutant Cbk1 kinase.
Experiment [7] can be described thus: RAM signaling pathway blockade in yeast – S. cerevisiae, Pdr1DBD-CYC8 efflux-inhibited sensitized strain, primary screen (AID 1298).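 Further: 0% = DMSO untreated cells without growth and 100% = 10 µM 1-NA-PP1 full growth; higher means more yeast growth rescued from 5-FOA killing.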 Particulars: S. cerevisiae cbk1-as DSE1-URA3 strain, 5-FOA growth OD615, 2 d; at 50 µM; stronger effect = higher value.

For `CCC(C)Sc1nnc(Cc2cc(=O)[nH]c(=O)[nH]2)n1-c1ccc(F)cc1` (stereo unspecified), the growth inhibition in experiment [1] was -0.665%; in experiment [2] it was 15.2%. Further, the viability increase in experiment [3] is -1.78%. For the same compound, the viability in experiment [4] was 97.1%; in experiment [5], 100%. In addition, the inhibition in experiment [6] is 0.605%. Also, in experiment [7], the RAM network inhibition was -1.47%.

As to `CCOc1ccc(NC(=O)CCS(=O)(=O)c2cccc3nsnc23)cc1`, the results for the growth inhibition in experiment [1] and in experiment [2] were -1.9% and -3.6%, respectively. Moreover, the viability increase in experiment [3] was -3.08%. Further, the results for the viability in experiment [4] and in experiment [5] were 101% and 93.7%, respectively. Moreover, in experiment [6], the inhibition was 1.31%. In addition, in experiment [7], the RAM network inhibition was 2.36%.

Take `COCCCN1CC23C=CC(O2)C(C(=O)O)C3C1=O` (stereo unspecified): the growth inhibition is 2.65% in experiment [1] and -2.98% in experiment [2]. The viability increase in experiment [3] is -1.24%. For the same compound, the viability in experiment [4] is 102%; in experiment [5], 106%. In addition, the inhibition in experiment [6] is -0.105%. Further, the RAM network inhibition in experiment [7] was 4.16%.

In the case of `O=C(C1CC1)N1CCc2cc(Br)cc(S(=O)(=O)NCc3ccc4c(c3)OCO4)c21`, the growth inhibition in experiment [1] is -4.48%; in experiment [2] it was -5.21%. Further, the viability increase in experiment [3] is -1.52%. For the same compound, the viability was 87.1% in experiment [4] and 86.1% in experiment [5]. Besides, the inhibition in experiment [6] is 1.23%. Also, in experiment [7], the RAM network inhibition was 5.72%.

For `COCCN1C(=O)c2ccccc2C(C(=O)N2CCN(c3ccccn3)CC2)C1c1ccc(F)cc1` (stereo unspecified), the growth inhibition in experiment [1] is 1.72%; in experiment [2] it was -22.7%. For the same compound, the viability increase in experiment [3] is -4.12%. The viability in experiment [4] is 92.2%; in experiment [5] it was 90.4%. Moreover, the inhibition in experiment [6] was 0.335%. The RAM network inhibition in experiment [7] is 8.63%.

Regarding `CN(C(=O)CSc1nc(N)nn1-c1ccccc1)c1ccccc1`, the results for the growth inhibition in experiment [1] and in experiment [2] were -7.03% and 4.13%, respectively. For the same compound, the viability increase in experiment [3] was -0.53%. Further, the values for the viability in experiment [4] and in experiment [5] were 104% and 99%, respectively. The inhibition in experiment [6] is 0.325%. For the same compound, the RAM network inhibition in experiment [7] was 2.3%.

As for `COc1ccc(-c2nc(Cn3c(SCc4cccc(F)c4)nc4ccncc43)c(C)o2)cc1OC`, the growth inhibition in experiment [1] was 4.55%; in experiment [2], 30.2%. Besides, in experiment [3], the viability increase was -3.1%. Further, the viability in experiment [4] is 69.9%; in experiment [5], 60.1%. In experiment [6], the inhibition was 1%. The RAM network inhibition in experiment [7] is 3.81%.

On to `COc1cc(NC(=O)Cn2ncc3c2-c2ccccc2OC3)cc(OC)c1OC`, for which the figures for the growth inhibition in experiment [1] and in experiment [2] were -6.13% and 6.98%, respectively. In addition, in experiment [3], the viability increase was -3.04%. In addition, the viability in experiment [4] was 86.6%; in experiment [5], 83.5%. For the same compound, the inhibition in experiment [6] is 2.05%. Moreover, the RAM network inhibition in experiment [7] was 2.19%.

`C/C(NCCN1CCOCC1)=C(\C#N)C(N)=O`: the figures for the growth inhibition in experiment [1] and in experiment [2] were -3.8% and -6.1%, respectively. Also, in experiment [3], the viability increase is -0.51%. Further, the viability in experiment [4] is 105%; in experiment [5], 97.6%. Further, the inhibition in experiment [6] is 0.795%. Besides, the RAM network inhibition in experiment [7] is 7.19%.

For `Cc1ccc(C(=O)CSC2=NC(N)=C(C#N)C3(CCCCC3)C2C(N)=O)cc1` (stereo unspecified), the growth inhibition in experiment [1] was 17.7%; in experiment [2], 51% (active). The viability increase in experiment [3] is -4.6%. The viability in experiment [4] is 89.6%; in experiment [5] it was 97.6%. Besides, the inhibition in experiment [6] is 0.27%. Further, in experiment [7], the RAM network inhibition is 9.3%.

As to `Cc1ccc(N)c(C(O)(C(F)(F)F)C(F)(F)F)c1`, the values for the growth inhibition in experiment [1] and in experiment [2] were -4.98% and -2.67%, respectively. Also, in experiment [3], the viability increase was 2.71%. Also, the viability is 105% in experiment [4] and 99.6% in experiment [5]. Besides, the inhibition in experiment [6] was -0.695%. Further, in experiment [7], the RAM network inhibition was 2.27%.

Take `COc1nc(NCCC2=CCCCC2)nc(OC)n1`: the values for the growth inhibition in experiment [1] and in experiment [2] were -12.2% and 2.74%, respectively. Also, the viability increase in experiment [3] was 2.72%. Moreover, the viability is 98.6% in experiment [4] and 99.4% in experiment [5]. Moreover, the inhibition in experiment [6] is 0.235%. Further, in experiment [7], the RAM network inhibition is 3.01%.

Turning to `CCOC(=O)N1CCN(C(=O)CN(c2ccc(Oc3ccccc3)cc2)S(C)(=O)=O)CC1`, the growth inhibition in experiment [1] is -5.22%; in experiment [2], -15.6%. Moreover, the viability increase in experiment [3] was -2%. Besides, the viability in experiment [4] is 75.2%; in experiment [5], 66.2%. Also, the inhibition in experiment [6] is 0.265%. Moreover, in experiment [7], the RAM network inhibition was 2.44%.

With `CCOc1ccc2nc(N3CCC(C(=O)N4CCN(C(=O)c5ccco5)CC4)CC3)sc2c1`, the figures for the growth inhibition in experiment [1] and in experiment [2] were -10.8% and -9.39%, respectively. In experiment [3], the viability increase is -4.93%. In addition, the figures for the viability in experiment [4] and in experiment [5] were 69.7% and 77.7%, respectively. In addition, the inhibition in experiment [6] is 0.305%. Further, the RAM network inhibition in experiment [7] is 3.91%.

`COC(=O)c1ccc(C2C(C(=O)Nc3ccc(C)cc3C)=C(C)Nc3ncnn32)cc1` (stereo unspecified): the growth inhibition was 2.06% in experiment [1] and 9.76% in experiment [2]. Also, in experiment [3], the viability increase is -2.32%. The viability is 97.2% in experiment [4] and 92.9% in experiment [5]. For the same compound, the inhibition in experiment [6] was 2.46%. In experiment [7], the RAM network inhibition is 8.36%.

As to `CCn1c(C(C)NC(=O)c2cccs2)nc2ccccc21` (stereo unspecified), the growth inhibition in experiment [1] was -1.68%; in experiment [2] it was -9.03%. Moreover, the viability increase in experiment [3] is -1.68%. Moreover, the values for the viability in experiment [4] and in experiment [5] were 103% and 91.9%, respectively. The inhibition in experiment [6] was 1.33%. Also, in experiment [7], the RAM network inhibition is 6.3%.

As for `CCOC(=O)N1CCN(C(c2ccc(C(C)C)cc2)c2sc3nc(C)nn3c2O)CC1` (stereo unspecified), the growth inhibition in experiment [1] was -1.48%; in experiment [2], -10.5%. Moreover, in experiment [3], the viability increase was 2.48%. Moreover, the figures for the viability in experiment [4] and in experiment [5] were 102% and 91%, respectively. Also, in experiment [6], the inhibition was 0.2%. Moreover, the RAM network inhibition in experiment [7] is 0.93%.

For the compound `O=C(CSc1nc2c(c(=O)n1-c1ccc(Br)cc1)SCC2)NCC1CCCO1` (stereo unspecified), the growth inhibition in experiment [1] was -11.1%; in experiment [2], -8.53%. The viability increase in experiment [3] was -1.02%. Also, the viability in experiment [4] is 97.9%; in experiment [5] it was 101%. For the same compound, the inhibition in experiment [6] was 1.69%. Further, the RAM network inhibition in experiment [7] was 2.63%.
